# Source: ChEMBL document CHEMBL1127451, “Benzoselenazolinone derivatives designed to be glutathione peroxidase mimetics feature inhibition of cyclooxygenase/5-lipoxygenase pathways and anti-inflammatory activity” (1994)
# Experiments:
# Type in all cases: functional
# [1] = tested on: Rattus norvegicus; assay: Tested for acute anti-inflammatory activity of the antirat serum-induced edema in rats at dose of 10 mg/kg at time interval- 1 hr
# Procedure, shortened: (§1)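 Oral dosing of fasted Wistar rats (200–240 g, six per group) with drug in 0.5 mL 2% gelatin; 1 h later 0.1 mL rabbit antirat serum given by subplantar injection into hind paw.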
# [2] = tested on: Rattus norvegicus; assay: Tested for acute anti-inflammatory activity of the antirat serum-induced edema in rats at dose of 0.1 mg/kg at time interval- 0.5 hr; procedure, shortened: as §1
# [3] = tested on: Rattus norvegicus; assay: Tested for acute anti-inflammatory activity of carrageenan-induced foot edema in rats at dose of 1 mg/kg at time interval- 3h
# Procedure, shortened: (§2)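 Fasted male-unspecified Wistar rats (200–240 g), groups of six, dosed orally with drug in 0.5 mL 2% gelatin; 1 h later 0.1 mL carrageenan (2% in […]) injected subplantar into hind paw. Paw volume by water plethysmometer at 0, 0.5, 1, 2, 3, 4 h; mean swelling versus vehicle-treated group expressed as percent inhibition.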
# [4] = tested on: Rattus norvegicus; assay: Tested for acute anti-inflammatory activity of carrageenan-induced foot edema in rats at dose of 0.1 mg/kg at time interval- 1 hr; procedure, shortened: as §2
# [5] = tested on: Rattus norvegicus; assay: Tested for acute anti-inflammatory activity of carrageenan-induced foot edema in rats at dose of 1 mg/kg at time interval- 1 hr; procedure, shortened: as §2
# [6] = tested on: Rattus norvegicus; assay: Tested for acute anti-inflammatory activity of the antirat serum-induced edema in rats at dose of 0.1 mg/kg at time interval- 3h; procedure, shortened: as §1
# [7] = tested on: Rattus norvegicus; assay: Tested for acute anti-inflammatory activity of carrageenan-induced foot edema in rats at dose of 0.1 mg/kg at time interval- 3h; procedure, shortened: as §2
# [8] = tested on: Rattus norvegicus; assay: Tested for acute anti-inflammatory activity of the antirat serum-induced edema in rats at dose of 10 mg/kg at time interval- 3h; procedure, shortened: as §1
# [9] = tested on: Rattus norvegicus; assay: Tested for acute anti-inflammatory activity of the antirat serum-induced edema in rats at dose of 0.1 mg/kg at time interval- 2 hr; procedure, shortened: as §1
# [10] = tested on: Rattus norvegicus; assay: Tested for acute anti-inflammatory activity of the antirat serum-induced edema in rats at dose of 0.1 mg/kg at time interval- 4 hr; procedure, shortened: as §1
# [11] = tested on: Rattus norvegicus; assay: Tested for acute anti-inflammatory activity of carrageenan-induced foot edema in rats at dose of 1 mg/kg at time interval- 4 hr; procedure, shortened: as §2
# [12] = tested on: Rattus norvegicus; assay: Tested for acute anti-inflammatory activity of the antirat serum-induced edema in rats at dose of 1 mg/kg at time interval- 4 hr; procedure, shortened: as §1
# [13] = tested on: Rattus norvegicus; assay: Tested for acute anti-inflammatory activity of the antirat serum-induced edema in rats at dose of 1 mg/kg at time interval- 0.5 hr; procedure, shortened: as §1
# [14] = tested on: Rattus norvegicus; assay: Tested for acute anti-inflammatory activity of carrageenan-induced foot edema in rats at dose of 10 mg/kg at time interval- 3h; procedure, shortened: as §2
# [15] = tested on: Rattus norvegicus; assay: Tested for acute anti-inflammatory activity of carrageenan-induced foot edema in rats at dose of 10 mg/kg at time interval- 1 hr; procedure, shortened: as §2
# [16] = tested on: Rattus norvegicus; assay: Tested for acute anti-inflammatory activity of carrageenan-induced foot edema in rats at dose of 0.1 mg/kg at time interval- 0.5 hr; procedure, shortened: as §2
# [17] = tested on: Rattus norvegicus; assay: Tested for acute anti-inflammatory activity of the antirat serum-induced edema in rats at dose of 10 mg/kg at time interval- 0.5 hr; procedure, shortened: as §1
# [18] = tested on: Rattus norvegicus; assay: Tested for acute anti-inflammatory activity of the antirat serum-induced edema in rats at dose of 1 mg/kg at time interval- 1 hr; procedure, shortened: as §1
# [19] = tested on: Rattus norvegicus; assay: Tested for acute anti-inflammatory activity of carrageenan-induced foot edema in rats at dose of 1 mg/kg at time interval- 0.5 hr; procedure, shortened: as §2
# [20] = tested on: Rattus norvegicus; assay: Tested for acute anti-inflammatory activity of the antirat serum-induced edema in rats at dose of 0.1 mg/kg at time interval- 1 hr; procedure, shortened: as §1
# [21] = tested on: Rattus norvegicus; assay: Tested for acute anti-inflammatory activity of carrageenan-induced foot edema in rats at dose of 10 mg/kg at time interval- 2 hr; procedure, shortened: as §2
# [22] = tested on: Rattus norvegicus; assay: Tested for acute anti-inflammatory activity of carrageenan-induced foot edema in rats at dose of 10 mg/kg at time interval- 4 hr; procedure, shortened: as §2
# [23] = tested on: Rattus norvegicus; assay: Tested for acute anti-inflammatory activity of the antirat serum-induced edema at dose of 1 mg/kg at time interval- 3h; procedure, shortened: as §1
# [24] = tested on: Rattus norvegicus; assay: Tested for acute anti-inflammatory activity of the antirat serum-induced edema in rats at dose of 10 mg/kg at time interval- 2 hr; procedure, shortened: as §1
# [25] = tested on: Rattus norvegicus; assay: Tested for acute anti-inflammatory activity of carrageenan-induced foot edema in rats at dose of 10 mg/kg at time interval- 0.5 hr; procedure, shortened: as §2
# [26] = tested on: Rattus norvegicus; assay: Tested for acute anti-inflammatory activity of carrageenan-induced foot edema in rats at dose of 1 mg/kg at time interval- 2 hr; procedure, shortened: as §2
# [27] = tested on: Rattus norvegicus; assay: Tested for acute anti-inflammatory activity of carrageenan-induced foot edema in rats at dose of 0.1 mg/kg at time interval- 2 hr; procedure, shortened: as §2
# [28] = tested on: Rattus norvegicus; assay: Tested for acute anti-inflammatory activity of the antirat serum-induced edema in rats at dose of 10 mg/kg at time interval- 4 hr; procedure, shortened: as §1
# [29] = tested on: Rattus norvegicus; assay: Tested for acute anti-inflammatory activity of carrageenan-induced foot edema in rats at dose of 0.1 mg/kg at time interval- 4 hr; procedure, shortened: as §2
# [30] = tested on: Rattus norvegicus; assay: Tested for acute anti-inflammatory activity of the antirat serum-induced edema in rats at dose of 1 mg/kg at time interval- 2 hr; procedure, shortened: as §1
smiles,measurement,setting,value
COc1ccc2c(c1)c(CC(=O)O)c(C)n2C(=O)c1ccc(Cl)cc1 [INDOMETHACIN],inhibition in vivo at 10 mg/kg,[1],-1.5%
same,inhibition in vivo at 0.1 mg/kg,[2],-28.3%
same,inhibition in vivo at 1 mg/kg,[3],40%
same,inhibition in vivo at 0.1 mg/kg,[4],11.3%
same,inhibition in vivo at 1 mg/kg,[5],41.8%
same,inhibition in vivo at 0.1 mg/kg,[6],4.4%
same,inhibition in vivo at 0.1 mg/kg,[7],4%
same,inhibition in vivo at 10 mg/kg,[8],25.5%
same,inhibition in vivo at 0.1 mg/kg,[9],4.4%
same,inhibition in vivo at 0.1 mg/kg,[10],16.9%
same,inhibition in vivo at 1 mg/kg,[11],29.5%
same,inhibition in vivo at 1 mg/kg,[12],7.5%
same,inhibition in vivo at 1 mg/kg,[13],-8.1%
same,inhibition in vivo at 10 mg/kg,[14],68.7%
same,inhibition in vivo at 10 mg/kg,[15],26.2%
same,inhibition in vivo at 0.1 mg/kg,[16],-124%
same,inhibition in vivo at 10 mg/kg,[17],-21.2%
same,inhibition in vivo at 1 mg/kg,[18],-3%
same,inhibition in vivo at 1 mg/kg,[19],-22.2%
same,inhibition in vivo at 0.1 mg/kg,[20],-7.9%
same,inhibition in vivo at 10 mg/kg,[21],55.5%
same,inhibition in vivo at 10 mg/kg,[22],65.2%
same,inhibition in vivo at 1 mg/kg,[23],1.6%
same,inhibition in vivo at 10 mg/kg,[24],22.5%
same,inhibition in vivo at 10 mg/kg,[25],-57.1%
same,inhibition in vivo at 1 mg/kg,[26],40.2%
same,inhibition in vivo at 0.1 mg/kg,[27],1.7%
same,inhibition in vivo at 10 mg/kg,[28],24.5%
same,inhibition in vivo at 0.1 mg/kg,[29],-1.7%
same,inhibition in vivo at 1 mg/kg,[30],10%
